The text below walks through data of ChEMBL document CHEMBL4680175, “Sulfonamide-based ring-fused analogues for CAN508 as novel carbonic anhydrase inhibitors endowed with antitumor activity: Design, synthesis, and in vitro biological evaluation” (Eur J Med Chem, 2020).

One test deals with NCI-H226. Description: Antitumor activity against human NCI-H226 assessed as cell growth inhibition at 10 uM incubated for 48 hrs by sulforhodamine B assay. It is filed as functional. Conditions: read-out: GI. An outline of the steps:
(§1)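 NCI Drug Evaluation Branch protocol: primary single-dose screen at 10 μM across a 57-line human cancer panel. Drug exposure is 48 h. Cell growth and viability are read by sulforhodamine B assay. Data are given as a mean graph of percent growth of treated cells and reported as percentage growth inhibition (GI%).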

Test [1] deals with MDA-MB-468. Briefly: Antiproliferative activity against human MDA-MB-468 cells measured after 48 hrs under normoxic condition by MTT assay. It is filed as functional, cell-based. Conditions: MDA-MB-468, 48 h. A general note: Tetrazolium assays rely on reduction of a dye to a coloured formazan, in cell work by metabolically active cells.
The next test concerns RXF 393. Description: Antitumor activity against human RXF 393 cells assessed as cell growth inhibition at 10 uM incubated for 48 hrs by sulforhodamine B assay. It is filed as functional. Conditions: read-out: GI. An outline of the steps:
as §1
(In general: In SRB staining, fixed cells bind dye roughly in proportion to their protein.)

Test [2] has as its system MCF7. Description: Induction of apoptosis in human MCF7 cells assessed as fold increase in apoptotic cells by Annexin V-FITC/propidium iodide staining based flow cytometric analysis relative to control. The format is functional. For orientation: A flow cytometer gives signals particle by particle.
For a further test, the system named is OVCAR-8. Description: Antitumor activity against human OVCAR-8 cells assessed as cell growth inhibition at 10 uM incubated for 48 hrs by sulforhodamine B assay. The format is functional. Conditions: read-out: GI. An outline of the steps: as §1
The subject of test [3] is MCF7. Description: Induction of apoptosis in human MCF7 cells assessed as late apoptotic cells by Annexin V-FITC/propidium iodide staining based flow cytometric analysis (reference value: 0.29 %). The format is functional.
The subject of test [4] is MCF7. Briefly: Antiproliferative activity against human MCF7 cells measured after 48 hrs under normoxic condition by MTT assay. It is filed as functional, cell-based. Conditions: MCF7, 48 h.
Test [5] has as its system MCF7. Description: Antiproliferative activity against human MCF7 cells measured after 48 hrs under CoCl2-induced hypoxic condition by MTT assay. The format is functional, cell-based. Conditions: MCF7, 48 h.
Test [6] concerns MDA-MB-468. Briefly: Antiproliferative activity against human MDA-MB-468 cells measured after 48 hrs under CoCl2-induced hypoxic condition by MTT assay. The format is functional, cell-based. Conditions: MDA-MB-468, 48 h.
Test [7] relates to MCF7. Description: Induction of cell cycle arrest in human MCF7 cells assessed as accumulation at G2/M phase at IC50 concentration incubated for 24 hrs by PI/RNase staining based flow cytometric analysis. It is filed as functional. An outline of the steps:
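Cells were washed in ice-cold PBS, fixed in ice-cold 70% ethanol, treated with 100 µg/mL RNase and stained with 40 µg/mL PI. DNA content was read by flow cytometry, with sub-G1 compared against control.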

Test [8] has as its system MCF7. Briefly: Induction of apoptosis in human MCF7 cells assessed as early apoptotic cells by Annexin V-FITC/propidium iodide staining based flow cytometric analysis (reference value: 0.47 %). It is filed as functional.
Another test deals with IGROV-1. Briefly: Antitumor activity against human IGROV1 cells assessed as cell growth inhibition at 10 uM incubated for 48 hrs by sulforhodamine B assay. It is filed as functional. Conditions: read-out: GI. An outline of the steps:
as §1

Another test concerns NCI-H322M. Briefly: Antitumor activity against human NCI-H322M cells assessed as cell growth inhibition at 10 uM incubated for 48 hrs by sulforhodamine B assay. It is filed as functional. Conditions: read-out: GI. An outline of the steps:
as §1

A further test concerns HL-60(TB). Description: Antitumor activity against human HL-60(TB) cells assessed as cell growth inhibition at 10 uM incubated for 48 hrs by sulforhodamine B assay. The format is functional. Conditions: read-out: GI. An outline of the steps: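 Single-dose NCI-60-type screen of 57 human cancer cell lines at 10 μM under the NCI Drug Evaluation Branch protocol. Drugs exposed for 48 h; growth and viability read by sulforhodamine B assay. Data given as mean-graph percent growth of treated cells, expressed as percent growth inhibition.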

A further test relates to SW-620. Description: Antitumor activity against human SW620 cells assessed as cell growth inhibition at 10 uM incubated for 48 hrs by sulforhodamine B assay. It is filed as functional. Conditions: read-out: GI. An outline of the steps: (§2)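 NCI one-dose screen: 57-cell-line panel exposed at 10 μM for 48 h, Drug Evaluation Branch protocol. Growth and viability read by sulforhodamine B; data given as percent growth inhibition from the mean-graph of percent growth of treated cells.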

For the next test, the system named is UACC-62. Briefly: Antitumor activity against human UACC-62 cells assessed as cell growth inhibition at 10 uM incubated for 48 hrs by sulforhodamine B assay. Conditions: read-out: GI. It is filed as functional. An outline of the steps: as §2
The test system of a further test is A549. Briefly: Antitumor activity against human A549/ATCC cells assessed as cell growth inhibition at 10 uM incubated for 48 hrs by sulforhodamine B assay. It is filed as functional. Conditions: read-out: GI. An outline of the steps:
as §1

For a further test, the system named is ACHN. Description: Antitumor activity against human ACHN cells assessed as cell growth inhibition at 10 uM incubated for 48 hrs by sulforhodamine B assay. It is filed as functional. Conditions: read-out: GI. An outline of the steps: as §1
For the next test, the system named is M14. Description: Antitumor activity against human M14 cells assessed as cell growth inhibition at 10 uM incubated for 48 hrs by sulforhodamine B assay. It is filed as functional. Conditions: read-out: GI. An outline of the steps: as §1
The subject of another test is 786-0. Briefly: Antitumor activity against human 786-0 cells assessed as cell growth inhibition at 10 uM incubated for 48 hrs by sulforhodamine B assay. It is filed as functional. Conditions: read-out: GI. An outline of the steps: as §1
The test system of the next test is EKVX. Description: Antitumor activity against human EKVX cells assessed as cell growth inhibition at 10 uM incubated for 48 hrs by sulforhodamine B assay. It is filed as functional. Conditions: read-out: GI. An outline of the steps:
as §1

For another test, the system named is OVCAR-5. Briefly: Antitumor activity against human OVCAR-5 cells assessed as cell growth inhibition at 10 uM incubated for 48 hrs by sulforhodamine B assay. It is filed as functional. Conditions: read-out: GI. An outline of the steps:
as §1

The test system of another test is HCC 2998. Briefly: Antitumor activity against human HCC2998 cells assessed as cell growth inhibition at 10 uM incubated for 48 hrs by sulforhodamine B assay. It is filed as functional. Conditions: read-out: GI. An outline of the steps:
as §1

Another test deals with SR. Description: Antitumor activity against human SR cells assessed as cell growth inhibition at 10 uM incubated for 48 hrs by sulforhodamine B assay. Conditions: read-out: GI. The format is functional. An outline of the steps: as §2
The subject of the next test is SK-OV-3. Description: Antitumor activity against human SK-OV-3 cells assessed as cell growth inhibition at 10 uM incubated for 48 hrs by sulforhodamine B assay. It is filed as functional. Conditions: read-out: GI. An outline of the steps:
as §1

Another test concerns SNB-19. Briefly: Antitumor activity against human SNB-19 cells assessed as cell growth inhibition at 10 uM incubated for 48 hrs by sulforhodamine B assay. The format is functional. Conditions: read-out: GI. An outline of the steps: as §1
The next test relates to A498. Description: Antitumor activity against human A498 cells assessed as cell growth inhibition at 10 uM incubated for 48 hrs by sulforhodamine B assay. It is filed as functional. Conditions: read-out: GI. An outline of the steps: as §1
The next test deals with NCI-H23. Description: Antitumor activity against human NCI-H23 cells assessed as cell growth inhibition at 10 uM incubated for 48 hrs by sulforhodamine B assay. The format is functional. Conditions: read-out: GI. An outline of the steps: as §1
For another test, the system named is MDA-MB-435. Description: Antitumor activity against human MDA-MB-435 cells assessed as cell growth inhibition at 10 uM incubated for 48 hrs by sulforhodamine B assay. It is filed as functional. Conditions: read-out: GI. An outline of the steps:
as §1

Another test relates to HCT-15. Briefly: Antitumor activity against human HCT15 cells assessed as cell growth inhibition at 10 uM incubated for 48 hrs by sulforhodamine B assay. It is filed as functional. Conditions: read-out: GI. An outline of the steps: as §1
In the next test the test system is UACC-257. Briefly: Antitumor activity against human UACC-257 cells assessed as cell growth inhibition at 10 uM incubated for 48 hrs by sulforhodamine B assay. It is filed as functional. Conditions: read-out: GI. An outline of the steps:
as §2

The subject of a further test is COLO 205. Description: Antitumor activity against human COLO205 cells assessed as cell growth inhibition at 10 uM incubated for 48 hrs by sulforhodamine B assay. The format is functional. Conditions: read-out: GI. An outline of the steps: as §1
Another test relates to SF-295. Briefly: Antitumor activity against human SF295 cells assessed as cell growth inhibition at 10 uM incubated for 48 hrs by sulforhodamine B assay. Conditions: read-out: GI. The format is functional. An outline of the steps:
as §1

A further test has as its system SK-MEL-28. Briefly: Antitumor activity against human SK-MEL-28 cells assessed as cell growth inhibition at 10 uM incubated for 48 hrs by sulforhodamine B assay. It is filed as functional. Conditions: read-out: GI. An outline of the steps:
as §1

For the next test, the system named is HT-29. Description: Antitumor activity against human HT-29 cells assessed as cell growth inhibition at 10 uM incubated for 48 hrs by sulforhodamine B assay. It is filed as functional. Conditions: read-out: GI. An outline of the steps:
as §1

A further test concerns OVCAR-4. Description: Antitumor activity against human OVCAR-4 cells assessed as cell growth inhibition at 10 uM incubated for 48 hrs by sulforhodamine B assay. It is filed as functional. Conditions: read-out: GI. An outline of the steps: as §1
Another test deals with TK-10. Briefly: Antitumor activity against human TK-10 cells assessed as cell growth inhibition at 10 uM incubated for 48 hrs by sulforhodamine B assay. Conditions: read-out: GI. It is filed as functional. An outline of the steps:
as §2

Activity calls are given as the source filed them. The rule behind the calls is not given here.

For the compound `N#Cc1c(-c2ccc(Cl)cc2)nc2c(/N=N/c3ccc(S(N)(=O)=O)cc3)c(N)nn2c1N`, the results for the inhibition of growth at 10 µM with NCI-H226, in the test with RXF 393 and in the test on OVCAR-8 were 25%, 29% and 25%, respectively. Further, the IC50 in the test with MDA-MB-468 [1] worked out at 11.4 µM; in the test on MCF7 [4] it was 2.07 µM; in the test on MCF7 [5], 10.3 µM; with MDA-MB-468 [6], 19.6 µM. Besides, the “fold change (FC)” value in the test with MCF7 [2] stood at 18. The figures for the Activity with MCF7 [3] and in the test on MCF7 [8] were 8.2% and 5.88%, respectively. In addition, the outcome in the test with MCF7 [7] was Active.

Turning to `N#Cc1c(-c2ccc(F)cc2)nc2c(/N=N/c3ccc(S(N)(=O)=O)cc3)c(N)nn2c1N`, the inhibition of growth at 10 µM in the test on NCI-H226 was found to be 25%; with IGROV-1 it was 36%; with RXF 393 it was 59%; in the test on OVCAR-8, 25%; in the test on NCI-H322M it was 21%. Moreover, the IC50 with MDA-MB-468 [1] was 5.38 µM; in the test on MCF7 [4] it was 2.96 µM; in the test on MCF7 [5], 7.73 µM; with MDA-MB-468 [6], 11.3 µM. Besides, in the test on MCF7 [2], the “fold change (FC)” value turned out to be 23. For the same compound, the Activity amounted to 10.89% in the test with MCF7 [3] and 6.58% in the test on MCF7 [8]. In the test with MCF7 [7], the result was Active.

With `Cc1ccc(-c2nc3c(/N=N/c4ccc(S(N)(=O)=O)cc4)c(N)nn3c(N)c2C#N)cc1`, the inhibition of growth at 10 µM was determined as 97% with HL-60(TB); 83% in the test on SW-620; 35% in the test with NCI-H226; 47% in the test on UACC-62; 37% in the test on A549; 100% in the test on ACHN. The inhibition of growth at 10 µM in the test on M14 amounted to 54%; in the test on IGROV-1, 63%; in the test with 786-0, 35%; in the test with EKVX it was 30%; with RXF 393 it was 72%; in the test with OVCAR-5, 21%. Also, the inhibition of growth at 10 µM stood at 48% with HCC 2998; 71% in the test on SR; 36% in the test on SK-OV-3; 42% with SNB-19; 41% with A498; 56% in the test on NCI-H23. Moreover, the inhibition of growth at 10 µM in the test with OVCAR-8 came to 56%; in the test on MDA-MB-435, 48%; with NCI-H322M, 34%; in the test on HCT-15, 18%; in the test on UACC-257 it was 28%; in the test with COLO 205 it was 86%. Further, the inhibition of growth at 10 µM was 51% in the test on SF-295; 47% with SK-MEL-28; 64% in the test on HT-29; 48% with OVCAR-4; 34% with TK-10. Further, the IC50 in the test with MDA-MB-468 [1] turned out to be 1.37 µM; in the test on MCF7 [4], 6.8 µM; in the test with MCF7 [5], 15.1 µM; in the test on MDA-MB-468 [6] it was 3.03 µM.

As usually defined, the IC50 is the point on the concentration scale where inhibition reaches its midpoint.
